The record followed here is the RNAGym collection of RNA variant scans (doi:10.1126/science.aae0568).

To fix the notation:
B1: tRNA (parent)
chain: GUUCCGUUGGCGUAAUGGUAACGCGUCUCCCUCCUAAGGAGAAGACUGCGGGUUCGAGUCCCGUACGGAACG

Variants at the floor of the assay were thinned out.

The data set covers variants of B1. Nature of the data set: yeast fitness relative to wild type (ratio to wild type); higher = fitter; tRNA-Arg(CCU), competitive growth, 37 C, YPD. The method in brief:
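Gene amplicons from the start population and from each of six end populations were read by 100-nucleotide paired-end sequencing. Those end populations came from pooled Saccharomyces cerevisiae strains carrying tRNA-Arg(CCU) gene variants at the native locus, competed in YPD at 37°C for 24 hours. Fitness relative to wild type was worked out from changes in genotype frequencies. Genotypes needed ≥ 100 starting reads, and estimates < 0.5 were set to 0.5.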
As for U3A A14C C34A G52A A70G, the yeast fitness is 0.673.
The figure for U7A U8C C61U is 0.604; for A15U C22U G52A it is 0.596; for C27A C66U it is 0.868.
Consider C31G, for which the yeast fitness amounted to 0.939.
C31U: the yeast fitness is 0.986.
The same measure for U3C C4U A69U A70U: no more than 0.5.
Turning to A20C G25A G44A, the yeast fitness stood at 0.85.
The same measure for C31G A57G: 0.771; for U7A C60G: 0.561.
The same measure for G38C U54G C60A: 0.589; for C30G A37G A43U: 0.593; for C4A A15C U35A C49A: 0.545.
The same measure for C4A G17A C61A: 0.534.
On to G58U A65U, for which the yeast fitness amounted to 0.979.
The same measure for G9C C31G: 0.66; for C4U C11U A57G: 0.684; for A14G U26C A37G: no more than 0.5.
The figure for G50A C55A is 0.702; for A15G G39A A70C it is 0.742.
On to C4G U19C C62U, for which the yeast fitness was 0.799.
The same measure for A14U A65G: 0.559; for C5G C22G C31A C49G G63C A69U: no more than 0.5.
The figure for U28G G51C U64A C66U is no more than 0.5; for C4U G39C G48C C62G it is 0.549.
With C4U C11G C24A C29U, the yeast fitness was no more than 0.5.
U3C C30G A43C C60G C66G A69G: the yeast fitness was no more than 0.5.
On to U32C U53C, for which the yeast fitness is 0.766.
As to C4A U59C, the yeast fitness stood at 0.944.
The same measure for C5G U13G A36U U64G: no more than 0.5; for U2A A20G C34A C49U: no more than 0.5.
The figure for C5A C27U G39C C49U is 0.526.
The figure for A14G A45G is 0.919; for G17A C22A C60U C61U it is no more than 0.5.
For the variant A15G A20U A45U, the yeast fitness was no more than 0.5.
The same measure for C4G A14C C30U A40U G52C G67A: no more than 0.5; for G18A G25A C46U C55G A69C: no more than 0.5.
The same measure for U16A A43C C49U: 0.656; for C5G A14U U16C G18C U32A C62U: no more than 0.5.
Consider C11U U28G C29A, for which the yeast fitness is no more than 0.5.
The figure for C22G A36G is 0.966; for A14U G23A U64A C66A it is no more than 0.5; for C4U A70C it is 0.989.
Consider A15U C46G, for which the yeast fitness was 0.825.
The same measure for A15U C46U: 0.978; for C29G G56A G68C: no more than 0.5.
Consider U8A G25C C31G, for which the yeast fitness is no more than 0.5.
The same measure for A42C G63U: 0.72.
The same measure for U8C C30G U53C C60A C61A C66G: no more than 0.5; for G6C C33G A40U C46U C49G A65G: 0.624; for G9A A14G G56A G67A: no more than 0.5.
For the variant U7A A37G A40G A69U, the yeast fitness is no more than 0.5.
The figure for G17C C60A G67A is no more than 0.5.
For the variant C29A U32C A42U C66A A69C, the yeast fitness was no more than 0.5.
Consider A40C G50A C62U, for which the yeast fitness was 0.543.
The figure for G12A U13C G44C is 0.554; for U3C C62G G68A it is no more than 0.5.
The same measure for G10C C27G A42C C49A G67A: no more than 0.5; for C34G G63A: 0.633; for G9A G12C: 0.943.
Regarding C5A A14C A36G G39C C46A A65C, the yeast fitness is no more than 0.5.
Turning to A20C C24G C29G A65G, the yeast fitness is no more than 0.5.
In the case of C24A G50A C66U, the yeast fitness was 0.5.
The same measure for U8G G10C A20G G63A: no more than 0.5; for U8G C46U C55A C66U: 0.524.
As for C5G G17C G38C G52A, the yeast fitness is no more than 0.5.
Consider A14U A15C C31G G50A, for which the yeast fitness is 0.665.
On to U13A A65C, for which the yeast fitness turned out to be 0.79.
G18A U19C C22G C24A G39C A45C: the yeast fitness is 0.619.
The same measure for U13C A36C C55U G68C: no more than 0.5; for G18U U32C A57G: 0.568.
Consider U3A A70C, for which the yeast fitness is 0.988.
The same measure for C11G C31U U35A A37G A40C U47C U64G: no more than 0.5.
As for C27A U28C, the yeast fitness was 0.775.
The same measure for C30G G38C G56A: 0.959; for C33U G38A G41U C46U: no more than 0.5; for C5G C24G C29A A43U G68C: no more than 0.5.
The same measure for U2G C4U A65G: 0.729.
The figure for C4U A36U is 0.82; for U16A C61G C66G it is no more than 0.5.
As to U8C A14G G23A, the yeast fitness was no more than 0.5.
Turning to U3C G9A A65G, the yeast fitness came out at 0.888.
For the variant C4A C11U G18A A65C, the yeast fitness was 0.505.
The same measure for C27U C46G: 1.04; for U7A U8G A14G A36U A43U: no more than 0.5; for A14C G25C U47A C49U G63C: 0.561.
Consider G10C G58A, for which the yeast fitness was 0.553.
Consider U2A A37C A57C C60U, for which the yeast fitness was no more than 0.5.
The figure for A14C A43G is 0.628; for U7C G58C it is 0.781; for A37C C62G A69C it is no more than 0.5.
The figure for U13C G48C A57G is no more than 0.5; for C5G A14C A37G C46U G68C it is no more than 0.5; for C22U C27U C33A it is no more than 0.5.
U7G C30G: the yeast fitness turned out to be 0.509.
For U28A C31G U35C U47C C60U C61U, the yeast fitness was no more than 0.5.
The figure for U19A C49U G67A is 0.666; for G12C A70G it is 0.845.
In the case of U8A C27U A40G C49U C55G, the yeast fitness was 0.554.
The figure for A36C C55U G68C A70G is no more than 0.5; for U13A U53C U59A U64A A70C it is no more than 0.5.
For U3G C55U C66U, the yeast fitness is no more than 0.5.
Turning to C11U C22G C33U, the yeast fitness was no more than 0.5.
The same measure for G17C U19A C49G C66U: no more than 0.5; for G50A U59G: 0.846.
The same measure for A20U C24A A40C G50C C66U: no more than 0.5; for U16C C46A G56A: 0.769.
The same measure for C4A U28C A42G A65U A69C: no more than 0.5.
A14C A20U C27G U53C: the yeast fitness is no more than 0.5.
The figure for U8A U35A G44C A45U is 0.64; for C27G G41A A57C C62A it is no more than 0.5; for U13G G38C A42G G56C U59A A70U it is no more than 0.5.
The same measure for G9A C11U C29A: 0.506.
As to G12C C30U A36C A40U, the yeast fitness was no more than 0.5.
The same measure for U2G C11G G12A A20U C31G G68C: no more than 0.5.
The same measure for U13C C31G C33G: no more than 0.5; for A45U C55U A69G: no more than 0.5.
Regarding G6A A14G A36G A45U, the yeast fitness was 0.574.
The figure for A37G G50C is 0.693; for G38A C49A A70U it is 0.729; for G10A U26A G63A C66U it is no more than 0.5.
The same measure for A14G C34G A43C A70G: no more than 0.5; for G17A A21C C31U: no more than 0.5.
The figure for G6A C49U G63A is 0.688; for C27G G51A G63C it is no more than 0.5; for C5A A15G it is 0.779.
As to C4G C60U G63C G68A, the yeast fitness is no more than 0.5.
The figure for U53C A69U is 0.997.
On to C4U U26G C29U A65U G68A, for which the yeast fitness was no more than 0.5.
A20U C30G C33U C55A: the yeast fitness was no more than 0.5.
The figure for C33U C49A G68C is no more than 0.5.
Turning to G12A G58U A70G, the yeast fitness was 0.538.
As to U7A U47C A69C, the yeast fitness worked out at 0.601.
Turning to C31U C66U A69U, the yeast fitness is 0.807.
For A20C C24U A43C, the yeast fitness is no more than 0.5.
For A37U G50C C66U, the yeast fitness was found to be 0.593.
The figure for G38C U54A U59G A65C is 0.692; for G6A U53A it is 0.663.
The figure for U3A C60U C66G is 0.658.
For the variant U3A G17C A20C U28A C46A, the yeast fitness is no more than 0.5.
The figure for U3A A57C is 0.714; for C11A A42G U64A G67A it is no more than 0.5; for U8A G18C C27U G51C C55A C62U A65U G68A A69U it is no more than 0.5.
The same measure for A15U U19A: 0.767; for G6C U8C C49U A65U: no more than 0.5; for G9A A15C A43U: no more than 0.5.
The same measure for C4U U16A A40U: 0.666.
Consider A42U A43C U64C G68C, for which the yeast fitness was no more than 0.5.
As to C11U C24G A45C C60A G68U, the yeast fitness is no more than 0.5.
The figure for G6A C31G G41A is no more than 0.5; for C30A A43U it is 0.936; for A21C G52C it is 0.511.
On to U2G A21C A45G, for which the yeast fitness came to 0.54.
Turning to C5U U26G A43C C62G G63A C66G A69G, the yeast fitness was determined as 0.549.
A21G C30G C55U: the yeast fitness is 0.682.
For the variant G23A G50A, the yeast fitness turned out to be 0.819.
The same measure for G9A C66U: 0.898; for G18A C24U G58A: no more than 0.5; for C34A A42C U59A G67C: no more than 0.5.
The same measure for U13A C31G C46G A69U: 0.624; for G10C C29A A40U C55G G67C: no more than 0.5; for C22U C27U C33A C60U C62G: 0.558.
The same measure for G38A C66A: 0.72; for C11G G48A A65U: 0.525.
With C30G C33U G58C, the yeast fitness is 0.574.
The same measure for C5A A21G C31G U53G: no more than 0.5.
With U7G A21C G44C C66U, the yeast fitness is no more than 0.5.
